FID counter – compounds displacing fluorescent DNA intercalator, primary screen, artefact control for HCV NS3 helicase inhibitor project, biochemical, FID fluorescence | AID 1845, 2009 | 290,000 tested, 0.17% active | inhibition, % at 7.9 µM | DNA fluorescent intercalator displacement; in the data active = inhibition above about 37%;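 also: 0% = vehicle and 100% = reference compound; higher means more ethidium bromide displaced from hairpin DNA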
PLC-gamma1 inh – PLC-gamma1 enzyme inhibitors, primary screen, biochemical, fluorescence, purified enzyme; fluorogenic substrate; inhibition, % at 12.2 µM; AID 720700, 2013; 1-phosphatidylinositol 4,5-bisphosphate phosphodiesterase gamma-1 (Homo sapiens), P19174; 370,000 tested, 0.84% active; in the data active = inhibition above about 9.5%
Target sequence (P19174 whole entry, looked up): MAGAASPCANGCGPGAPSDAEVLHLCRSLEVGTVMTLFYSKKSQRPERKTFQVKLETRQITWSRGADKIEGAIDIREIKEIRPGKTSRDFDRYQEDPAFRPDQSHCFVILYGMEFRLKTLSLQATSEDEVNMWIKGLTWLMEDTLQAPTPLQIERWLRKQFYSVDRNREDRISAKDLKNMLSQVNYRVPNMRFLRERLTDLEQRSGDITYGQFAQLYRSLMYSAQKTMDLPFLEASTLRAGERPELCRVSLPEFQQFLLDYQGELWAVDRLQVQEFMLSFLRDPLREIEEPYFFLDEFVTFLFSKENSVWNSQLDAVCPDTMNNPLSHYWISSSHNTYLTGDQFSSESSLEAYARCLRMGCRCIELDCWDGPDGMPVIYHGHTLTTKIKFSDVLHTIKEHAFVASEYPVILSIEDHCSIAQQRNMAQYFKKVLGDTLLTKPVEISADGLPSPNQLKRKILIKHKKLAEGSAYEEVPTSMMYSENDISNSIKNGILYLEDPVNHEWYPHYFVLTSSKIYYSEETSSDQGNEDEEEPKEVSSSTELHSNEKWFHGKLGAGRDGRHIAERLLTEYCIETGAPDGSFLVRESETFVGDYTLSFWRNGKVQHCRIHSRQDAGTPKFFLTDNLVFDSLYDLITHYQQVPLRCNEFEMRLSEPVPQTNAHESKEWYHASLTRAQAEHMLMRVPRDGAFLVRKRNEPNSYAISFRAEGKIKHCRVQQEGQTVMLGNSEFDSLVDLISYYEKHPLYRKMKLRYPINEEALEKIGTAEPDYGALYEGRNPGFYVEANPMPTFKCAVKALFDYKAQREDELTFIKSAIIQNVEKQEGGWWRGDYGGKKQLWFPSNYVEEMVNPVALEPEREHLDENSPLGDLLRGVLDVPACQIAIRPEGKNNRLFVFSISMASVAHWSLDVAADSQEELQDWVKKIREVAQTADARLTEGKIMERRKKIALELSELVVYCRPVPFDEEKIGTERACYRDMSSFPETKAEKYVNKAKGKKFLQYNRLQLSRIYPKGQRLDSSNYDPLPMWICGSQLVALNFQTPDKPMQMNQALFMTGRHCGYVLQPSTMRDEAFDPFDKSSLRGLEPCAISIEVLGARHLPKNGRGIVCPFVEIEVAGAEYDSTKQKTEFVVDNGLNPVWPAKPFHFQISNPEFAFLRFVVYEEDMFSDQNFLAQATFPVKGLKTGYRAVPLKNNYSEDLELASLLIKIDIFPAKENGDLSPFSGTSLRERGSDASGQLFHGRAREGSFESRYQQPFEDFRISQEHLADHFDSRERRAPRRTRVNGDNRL
PLCb3 inh – human PLC-beta3 inhibitors, primary screen, biochemical, fluorescence; 1-phosphatidylinositol 4,5-bisphosphate phosphodiesterase beta-3 (Homo sapiens), Q01970; Purified PLC-beta3, fluorogenic substrate; inhibition, % at 12.2 µM; 370,000 tested, 0.18% active; AID 720704, 2013;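 also: 0% = median of compound wells on plate and 100% = full blocker control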
Tn6 DDE FP – inhibitors of Tn6 peptide binding to fibrin DD(E), primary screen, biochemical, fluorescence polarization, human fibrin, Tn6 probe | AID 720509, 2013 | 370,000 tested, 0.21% active | inhibition, % at 8.3 µM | Fibrinogen beta chain (Homo sapiens), P02675 | Fibrin DD(E) TRITC-Tn6 fluorescence polarization displacement;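 active = inhibition above a per-campaign cutoff: mean of compounds within control limits plus 3 SD, cut at about 15% in these data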;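 also: 0% = median of all compound wells on the plate and 100% = blocking peptide control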
Tn7 DDE FP – inhibitors of Tn7 peptide binding to fibrin DD(E), primary screen, biochemical, fluorescence polarization, human fibrin, Tn7 probe. Fibrinogen beta chain (Homo sapiens), P02675. inhibition, % at 8.3 µM. FP displacement of FITC-Tn7 peptide from fibrin DD(E); 0% = median of compound wells per plate. 370,000 tested, 0.13% active;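 active = inhibition above the mean of compounds falling within the control limits plus 3 SD of them, cut at about 14% in these data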;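 also: 0% = plate median of compound wells and 100% = 10 µM Aha-Tn7 peptide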
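Also added: labelled Tn7 tracer, 0.1 µM; Assay system: human fibrin DD(E) protein; Amount: 2 µM fibrin DD(E); Schedule: 10 min compound pre-incubation, 3 h probe incubation at room temperature; Repeats: one replicate per compound; Read-out basis: percent inhibition; Measured by: fluorescence polarization of the labelled Tn7 tracer.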
PLCgamma1 ctr – PLC-gamma1 enzyme inhibitors, counter-screen for PLC-beta3 inhibitor project, biochemical, fluorescence. 3,300 tested, 3.1% active. shares compounds with PLC-gamma1 inh. purified PLC-gamma1, fluorogenic substrate. AID 743258, 2014. inhibition, % at 12.3 µM; in the data active = inhibition above about 9.5%
PLCb3 confirm – PLC-beta3 inhibitor confirmation, biochemical, fluorescence, purified enzyme | shares compounds with PLC-gamma1 inh | fluorogenic substrate fluorescence | inhibition, % at 12.3 µM | 3,300 tested, 1% active
The depositor's hits bear a star; x = no result given. A selection: hits, their analogues and other compounds. The true share with any hit is near 1.4%. Rule as the data show it, unless noted: active = inhibition above about 11%; inactive = the rest.

SMILES	FID counter	PLC-gamma1 inh	PLCb3 inh	Tn6 DDE FP	Tn7 DDE FP	PLCgamma1 ctr	PLCb3 confirm
O=[N+]([O-])c1ccc(N2CCCCCC2)c(S(=O)(=O)N2CCCCC2)c1	-6.7	3.5	3.5	-2.2	2.9	x	x
Cc1[nH]nc(Nc2ccc(C(C)C)cc2)c1[N+](=O)[O-]	8.7	10.6*	-3.8	2.7	-0.8	-3.5	-2.5
CN(CC(=O)Nc1ccc(Cl)c(C(F)(F)F)c1)C(=O)Cc1n[nH]c(=O)c2ccccc12	x	10.0*	-3.3	-4.9	0.7	-2.5	1.3
CCOc1cc(Br)cc(C(c2c(C(=O)O)[nH]c3ccccc23)c2c(C(=O)O)[nH]c3ccccc23)c1O	-5.2	28.4*	-10.1	6.9	6.5	48.1*	-4.3
Clc1nc(N2CCOCC2)ncc1Br	0.3	11.9*	-4.5	0.5	-2.2	-7.5	1.2
CCOC(=O)N1CCN(C(=O)C[C@H]2C(=O)N(Cc3ccc(OC)cc3)C3=CCCC[C@@]32C(=O)OCC)CC1	x	11.2*	2.1	-0.7	-6.7	-7.3	-2.1
Cn1cc(CNCc2cnc3ccccn23)c(-c2ccc(Oc3ccccc3)cc2)n1	5.1	14.8*	8.4	2.0	1.6	2.1	4.8
COc1cc(NC(=O)c2cccs2)ccc1NC(=O)c1cc2ccccc2o1	-7.3	-0.7	1.6	-4.1	-1.3	x	x
CCn1c(SCc2ccc(F)cc2)nc2ccccc2c1=O	-28.2	10.6*	-1.1	-5.1	0.5	-3.9	-5.8
CCOC(=O)c1ccccc1N/C=C1\CCCC1=O	-11.7	-8.9	-17.0	-0.3	-3.6	x	x
CNCC(=O)Nc1ccc(Cl)c(C(F)(F)F)c1	8.9	1.6	0.1	-2.6	-6.5	x	x
CC(C)OC(=O)CSc1nnc(CNc2cccc(Cl)c2)n1C	-11.2	10.5*	3.3	-8.9	-6.6	-7.2	-3.0
COc1ccc(-c2ccc(=O)n(CC(=O)N3CCN(c4ccccc4OC)CC3)n2)cc1	-47.3	x	x	x	x	x	x
COc1cc(CNc2ncnc3c2ncn3[C@H]2CN(Cc3cccc(C(F)(F)F)c3)C[C@@H](COC(C)=O)O2)cc(OC)c1OC	x	-0.4	0.9	2.8	1.2	x	x
Cc1cc(SCCC(=O)O)nc2ccccc12	-0.3	-1.8	3.1	-5.3	1.5	x	x
O=C(NCc1cccnc1)c1ccc(NS(=O)(=O)c2cccc([N+](=O)[O-])c2)cc1	x	1.8	-0.2	5.3	9.0	x	x
Cc1ccc(NC(=O)C[n+]2ccccc2)cc1C	0.2	0.0	-4.1	0.3	3.9	x	x
CN(C(=O)COc1ccccc1C(=O)NCCOc1ccccc1)c1ccccc1	-39.0	15.1*	16.9*	-2.0	-2.7	6.0	11.6*
CCN(CC)S(=O)(=O)c1ccc(NCC2COc3ccccc3O2)c([N+](=O)[O-])c1 (configuration not stated)	-4.1	12.2*	-1.7	3.0	6.6	-0.3	3.7
O=C(Cc1cccs1)NCc1ccccc1Br	-15.1	11.5*	6.2	2.4	-4.6	-8.1	-5.8
Cc1ccc(-c2nc(NCCCN(C)C)c3ccccc3n2)cc1	x	-5.0	-5.4	-3.4	-2.2	x	x
O=C(c1cc2ccccc2oc1=O)N1CCCCCCC1	-8.4	1.7	-2.2	-5.5	-5.5	x	x
COc1cc(CNc2ncnc3c2ncn3[C@H]2CN(Cc3cccc(C(F)(F)F)c3)C[C@@H](CO)O2)cc(OC)c1OC	x	9.6*	3.1	-2.9	-12.8	-2.4	2.5
Cc1ccc2cc(C#N)c(NCc3ccco3)nc2c1	-5.0	-255.6	-242.4	-1.3	-9.1	x	x
CN(Cc1ccccc1)C(=O)c1cccc(NC(=O)Cc2ccc(NC(=O)C3CCCN(C(=O)c4ccccc4)C3)cc2)c1 (configuration not stated)	x	12.5*	5.2	0.4	1.8	-3.4	-0.4
SMILES	FID counter	PLC-gamma1 inh	PLCb3 inh	Tn6 DDE FP	Tn7 DDE FP	PLCgamma1 ctr	PLCb3 confirm
CC1CCCN(C(=O)C23CCC(C)(C(=O)C2)C3(C)C)C1 (configuration not stated)	-3.5	4.8	11.4*	6.3	-2.5	4.0	7.1
COc1ccccc1CC(NC(C)=O)C(=O)NC1CCN(C(=O)Nc2cccc(F)c2)CC1 (configuration not stated)	-22.9	-0.6	2.8	6.2	7.3	x	x
CC(=O)Nc1ccc(NC(=O)COC(=O)c2ccc(C)s2)cc1	-10.6	10.9*	-1.9	-1.9	-1.4	-3.5	2.2
CCOC(=O)c1c(NC(=S)Nc2ccc(F)cc2)sc2c1CCC2	-7.7	1.8	-4.0	-0.4	4.8	x	x
CC(C)(C)n1nc2c(c1NC(=O)c1ccc(S(=O)(=O)N3CCCCC3)cc1)CS(=O)C2 (configuration not stated)	-12.1	0.6	-2.3	1.2	2.5	x	x
CCOC(=O)c1c(C)oc2cc3c(C(=O)OCC)c(C)oc3cc12	1.4	x	x	x	x	x	x
CC(=O)Nc1sc(C)c(C)c1C(=O)OC1CCOC1=O (configuration not stated)	-2.4	-0.8	6.4	2.8	5.9	x	x
COc1ccc(NC(=O)c2sc3cc(C(F)(F)F)cnc3c2-c2cccs2)cc1	-2.5	11.1*	0.7	-5.1	-0.6	-25.6	-25.4
CCn1cc(C(=O)N2CCc3ccccc32)c(=O)c2cc(S(=O)(=O)N(C)C3CCCCC3)ccc21	-7.5	10.5*	5.4	5.8	-4.2	-2.7	-4.4
COc1ccc(/C=C/C(=O)NCCCNC(=O)/C=C/c2ccc(OC)c(OC)c2)cc1OC	x	-9.4	-20.2	-6.9	-4.4	x	x
c1ccc(CSc2nnc(SCc3ccccn3)s2)nc1	-8.8	11.1*	14.4*	6.2	-7.7	-4.5	-2.6
CCOC(=O)C1=C(C)NC(C)=C(C(=O)OCC)C1C(=O)OCC(=O)NCc1ccco1	x	-72.9	-95.7	0.7	-5.4	x	x
Cc1ccc(-c2nn(CC(N)=O)c(=O)c3ccccc23)cc1S(=O)(=O)N(C)C	-9.0	-1.1	-1.1	-0.3	-3.7	x	x
O=C(c1cc2ccccc2oc1=O)N1CCCC1	1.2	14.6*	3.5	1.9	1.9	-5.7	-11.1
CCCNC(=O)C(Cc1ccccc1)NC(=O)c1ccccc1 (configuration not stated)	x	-0.1	10.5	-7.5	-5.5	x	x
Clc1cccc2sc(N3CCN(c4ccccc4)CC3)nc12	0.5	10.7*	2.8	-1.3	-4.1	-2.2	1.3
